The term EC50 denotes the midpoint of the concentration-response curve. Low values mean an effect from little substance, high ones a need for much substance. Broadly, the inhibition is the percentage by which the read-out fell short of the control. For orientation: Inhibition means the change of the read-out against control, counted positive when it falls.

Assay [1] concerns Trypanosoma brucei. Kind of assay: Effective concentration in vitro against the bloodstream trypomastigote form of Trypanosoma brucei. In kind it is functional, organism-based. In a few lines:
(§1)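 T. brucei brucei AnTat 1.9 bloodstream forms kept cell-free at 10⁵ trypanosomes/mL. Drug added in 10-fold dilutions, 50 to 0.01 μM final, 16 replicates per dilution and control. Incubated 48 h at 37 °C, 5% CO2.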

Assay [2] deals with Trypanosoma brucei. As to the kind of experiment: Minimum effective concentration in vitro against the bloodstream trypomastigote form of Trypanosoma brucei. In kind it is functional. As to conditions: read-out: MEC. In a few lines:
as §1

For assay [3], the system named is Leishmania infantum. Kind of assay: In vitro percent inhibition against mouse peritoneal macrophages infected with Leishmania infantum at 12.5 uM concentration. It counts as functional. The essentials:
(§2)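 Primary mouse peritoneal macrophages seeded at 30 000 cells/well. After 24 h, spleen-derived L. infantum (MOHM/MA BE/67) amastigotes added at a 10:1 infection ratio with 2-fold drug dilutions. Incubated 5 days at 37 °C, 5% CO2; uninfected cultures treated in parallel. Total parasite load or infected-macrophage count scored microscopically on Wright-stained slides, versus untreated controls.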

Assay [4] relates to Leishmania infantum. As to the kind of experiment: In vitro percent inhibition against mouse peritoneal macrophages infected with Leishmania infantum at 25 uM concentration. It counts as functional. The essentials:
as §2

Assay [5] relates to Leishmania infantum. Kind of assay: In vitro percent inhibition against mouse peritoneal macrophages infected with Leishmania infantum at 6.2 uM concentration. It counts as functional. In a few lines: as §2
Assay [6] deals with Trypanosoma cruzi. Kind of assay: In vitro percent inhibition against mouse peritoneal macrophages infected with Trypanosoma cruzi at 12.5 uM concentration. It counts as functional. In a few lines: (§3)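 Mouse peritoneal macrophages seeded at 30 000 cells/well. After 24 h, about 100 000 T. cruzi Tulahen CL2 trypomastigotes per well added with 2-fold drug dilutions. Incubated 4 days at 37 °C, 5% CO2; uninfected cultures treated alike. Reduction of total parasite load (free trypomastigotes plus intracellular amastigotes) versus untreated controls scored microscopically.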

For assay [7], the system named is Trypanosoma cruzi. As to the kind of experiment: In vitro percent inhibition against mouse peritoneal macrophages infected with Trypanosoma cruzi at 25 uM concentration. In kind it is functional. The essentials: as §3
Assay [8] relates to Trypanosoma cruzi. Kind of assay: In vitro percent inhibition against mouse peritoneal macrophages infected with Trypanosoma cruzi at 6.2 uM concentration. It counts as functional. In a few lines: as §3
The test system of assay [9] is Trypanosoma cruzi. As to the kind of experiment: In vitro percent inhibition against mouse peritoneal macrophages infected with Trypanosoma cruzi at 3.1 uM concentration. It counts as functional. The essentials:
as §3

For assay [10], the system named is Leishmania infantum. As to the kind of experiment: In vitro percent inhibition against mouse peritoneal macrophages infected with Leishmania infantum at 3.1 uM concentration. In kind it is functional. The essentials:
as §2

For assay [11], the system named is Homo sapiens (MRC-5 cells). As to the kind of experiment: Concentration that cause cytotoxicity at 25 uM concentration.
In assay [12] the test system is Homo sapiens (MRC-5 cells). Kind of assay: Concentration that cause cytotoxicity at 3.1 uM concentration.
In assay [13] the test system is Homo sapiens (MRC-5 cells). Kind of assay: Concentration that cause cytotoxicity at 6.2 uM concentration.
Assay [14] relates to Homo sapiens (MRC-5 cells). As to the kind of experiment: Concentration that cause cytotoxicity at 12.5 uM concentration.
A further assay has as its system Leishmania donovani. Kind of assay: Percent inhibition in vitro against intracellular form of Leishmania donovani at 90 uM concentration. In kind it is functional. In a few lines: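 Hamster-spleen-derived L. donovani (MHOM/ET/67/L82) amastigotes infect mouse peritoneal macrophages in chamber slides. Infected cells kept with drug across 90–3 μM in quadruplicate for 7 days at 37 °C. Activity taken as percentage of macrophages cleared of amastigotes; sodium stibogluconate served as positive control.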

For assay [15], the system named is Trypanosoma cruzi. As to the kind of experiment: Percent inhibition in vitro against intracellular form of Trypanosoma cruzi at 10 uM concentration. In kind it is functional. The essentials: (§4)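 T. cruzi Y strain (MHOM/BR/OO/Y) trypomastigotes, grown in L6 myoblast cultures, infect mouse peritoneal macrophages in medium with drug from 90 to 3 μM. Incubation 72 h at 37 °C. Activity read as percent of infected macrophages in treated cultures.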

Assay [16] relates to Trypanosoma cruzi. Kind of assay: Percent inhibition in vitro against intracellular form of Trypanosoma cruzi at 30 uM concentration. In kind it is functional. In a few lines: as §4
The test system of assay [17] is Trypanosoma cruzi. Kind of assay: Percent inhibition in vitro against intracellular form of Trypanosoma cruzi at 90 uM concentration. In kind it is functional. In a few lines: as §4
Assay [18] has as its system Leishmania infantum. As to the kind of experiment: In vitro percent inhibition against mouse peritoneal macrophages infected with Leishmania infantum at 25 uM concentration; Toxic for macrophage. In kind it is functional, organism-based. The essentials: as §2
Assay [19] relates to Trypanosoma cruzi. Kind of assay: In vitro percent inhibition against mouse peritoneal macrophages infected with Trypanosoma cruzi at 25 uM concentration; Toxic for macrophage. In kind it is functional, organism-based. The essentials:
as §3

Assay [20] has as its system Homo sapiens (MRC-5 cells). As to the kind of experiment: Concentration that cause cytotoxicity at 1.5 uM concentration.
For assay [21], the system named is Trypanosoma cruzi. As to the kind of experiment: Percent inhibition in vitro against intracellular form of Trypanosoma cruzi at 3 uM concentration. It counts as functional. In a few lines: as §4
Assay [22] deals with Trypanosoma cruzi. Kind of assay: Effective dose against Trypanosoma cruzi. In kind it is functional.
The subject of assay [23] is Homo sapiens (MRC-5 cells). Kind of assay: Concentration that cause cytotoxicity at 25 uM concentration in human MRC-5 cells.
In assay [24] the test system is Homo sapiens (MRC-5 cells). As to the kind of experiment: Concentration that cause cytotoxicity at 3.1 uM concentration in human MRC-5 cells.
Assay [25] deals with Homo sapiens (MRC-5 cells). As to the kind of experiment: Concentration that cause cytotoxicity at 6.2 uM concentration in human MRC-5 cells.
Assay [26] has as its system Homo sapiens (MRC-5 cells). As to the kind of experiment: Concentration that cause cytotoxicity at 12.5 uM concentration in human MRC-5 cells.

For `Cc1ccc(C(=O)Nc2ccc(S(=O)(=O)O)c3cc(S(=O)(=O)O)cc(S(=O)(=O)O)c23)cc1NC(=O)c1cccc(NC(=O)Nc2cccc(C(=O)Nc3cc(C(=O)Nc4ccc(S(=O)(=O)O)c5cc(S(=O)(=O)O)cc(S(=O)(=O)O)c45)ccc3C)c2)c1` [SURAMIN], in the assay with Trypanosoma brucei [1], the EC50 is 20 nM. Further, the minimal effective concentration in the assay with Trypanosoma brucei [2] amounted to 0.8 µM.
On to `Cn1c([N+](=O)[O-])cnc1-c1nnc(NC(=O)CCCC(=O)NC2C(O)OC(CO)C(O)C2O)s1` (centres undefined), for which the inhibition at 12.5 µM worked out at 0% in the assay on Leishmania infantum [3] and 99% in the assay with Trypanosoma cruzi [6]. Also, the values for the inhibition at 25 µM with Leishmania infantum [4] and with Trypanosoma cruzi [7] were 0% and 99%, respectively. Besides, the inhibition at 6.2 µM in the assay with Leishmania infantum [5] was 0%; in the assay on Trypanosoma cruzi [8], 60%. Besides, the inhibition at 3.1 µM was 20% in the assay with Trypanosoma cruzi [9] and 0% with Leishmania infantum [10].
In the assay with Trypanosoma brucei [1], `Cn1c(-c2nnc(N)s2)nc(Br)c1[N+](=O)[O-]` had an EC50 of 500 nM. The minimal effective concentration with Trypanosoma brucei [2] stood at 3.3 µM.
With `Cn1c(-c2nnc(N)s2)nc(C(F)(F)F)c1[N+](=O)[O-]`, the EC50 in the assay on Trypanosoma brucei [1] was determined as 25000 nM. In addition, in the assay on Trypanosoma brucei [2], the minimal effective concentration is over 34 µM.
As to `Cn1c([N+](=O)[O-])cnc1-c1nnc(NC(=O)C(F)(F)F)s1`, the minimal effective concentration in the assay with Trypanosoma brucei [2] came to 31 µM.
The same measure, in the same setting: then `Nc1nnc(-c2ccc([N+](=O)[O-])o2)o1`, with over 51 µM.
The molecule `Cc1nc(-c2nnc(N)s2)n(C)c1[N+](=O)[O-]` came in with an EC50 with Trypanosoma brucei [1] of over 41000 nM. Moreover, the minimal effective concentration in the assay on Trypanosoma brucei [2] is over 41 µM.
Regarding `N/C(S)=N/N=C/c1ccc([N+](=O)[O-])s1`, the inhibition at 25 µM in the assay with Leishmania infantum [4] was 40%; in the assay on Trypanosoma cruzi [7], 90%; in assay [11], 0%. Also, the inhibition at 6.2 µM is 0% with Leishmania infantum [5], 40% in the assay on Trypanosoma cruzi [8] and 0% in [13]. 3.1 µM produced 0% inhibition in assay [12]. The same molecule returned an inhibition at 12.5 µM in [14] of 0%.
For `Cn1c(-c2nnc(N)s2)nc(N2CCCCC2)c1[N+](=O)[O-]`, the figures for the inhibition at 90 µM with Leishmania donovani and with Trypanosoma cruzi [17] were 0% and 41%, respectively. Also, in the assay with Trypanosoma cruzi [15], at 10 µM the inhibition was 0%. Besides, in the assay with Trypanosoma cruzi [16], 30 µM produced 3% inhibition.
Take `Cn1c([N+](=O)[O-])cnc1S(C)(=O)=O`: the inhibition at 12.5 µM in the assay on Leishmania infantum [3] was found to be 0%; in the assay on Trypanosoma cruzi [6] it was 0%; in assay [14], 29%. Further, the inhibition result with Leishmania infantum [18] and in the assay with Trypanosoma cruzi [19] was “Toxic for macrophage” throughout. Moreover, the inhibition at 6.2 µM in the assay on Leishmania infantum [5] and in the assay with Trypanosoma cruzi [8] was 0% each time. The molecule also yielded an EC50 in the assay with Trypanosoma brucei [1] of 8000 nM. Further, the minimal effective concentration with Trypanosoma brucei [2] was over 49 µM. Besides, the inhibition at 3.1 µM with Trypanosoma cruzi [9] amounted to 0%; with Leishmania infantum [10] it was 0%; in [12], 28%. For the same molecule, in [11], the inhibition at 25 µM came out at 85%. In assay [20], this molecule displayed an inhibition at 1.5 µM of 21%.
Take `Cn1c(-c2nnc(N)s2)nc(Sc2ccccc2)c1[N+](=O)[O-]`: the inhibition at 12.5 µM in the assay on Leishmania infantum [3] turned out to be 0%; in the assay on Trypanosoma cruzi [6], 60%; in assay [14] it was 3%. Also, the results for the inhibition at 25 µM (in the assay with Leishmania infantum [4]; with Trypanosoma cruzi [7]; in assay [11]) were 0%, 80% and 40%, respectively. Moreover, the inhibition at 6.2 µM (with Leishmania infantum [5]; with Trypanosoma cruzi [8]; in assay [13]) was 0% each time. Moreover, the inhibition at 3.1 µM in the assay with Trypanosoma cruzi [9] and with Leishmania infantum [10] was 0% in each case.
With `CC(=O)Nc1nnc(-c2ncc([N+](=O)[O-])n2C)s1`, the figures for the inhibition at 12.5 µM (in the assay on Leishmania infantum [3]; in the assay on Trypanosoma cruzi [6]; in assay [14]) were 40%, 99% and 0%, respectively. The inhibition at 25 µM in the assay with Leishmania infantum [4] amounted to 40%; in the assay on Trypanosoma cruzi [7] it was 99%; in assay [11], 0%. For the same molecule, the inhibition at 6.2 µM came to 0% with Leishmania infantum [5], 99% in the assay on Trypanosoma cruzi [8] and 0% in assay [13]. This molecule had an EC50 in the assay on Trypanosoma brucei [1] of 200 nM. The minimal effective concentration with Trypanosoma brucei [2] was found to be 1.6 µM. Moreover, the inhibition at 3.1 µM stood at 99% in the assay with Trypanosoma cruzi [9] and 0% in the assay on Leishmania infantum [10].
Molecule `Cn1c([N+](=O)[O-])cnc1/C=N/N=C(/N)S` yielded an inhibition at 10 µM in the assay on Trypanosoma cruzi [15] of 71%. This molecule registered an inhibition at 3 µM in the assay on Trypanosoma cruzi [21] of 54%. Besides, the inhibition at 30 µM in the assay on Trypanosoma cruzi [16] was 93%. This molecule also showed an inhibition at 90 µM with Trypanosoma cruzi [17] of 99%. Moreover, in the assay on Trypanosoma cruzi [22], the ED50 is 3.3 µM.
In the case of `NC(=O)N/N=C/c1ccc([N+](=O)[O-])o1` [NITROFURAZONE], the values for the inhibition at 25 µM in the assay on Leishmania infantum [4] and in the assay with Trypanosoma cruzi [7] were 0% and 99%, respectively. The values for the inhibition at 6.2 µM in the assay with Leishmania infantum [5] and with Trypanosoma cruzi [8] were 0% and 40%, respectively. The minimal effective concentration in the assay on Trypanosoma brucei [2] stood at 5 µM. Besides, the Inhibition in [23], in assay [24], in [25] and in [26] was 0% in each case.
Consider `Nc1nnc(-c2ccc([N+](=O)[O-])o2)s1`, for which the inhibition at 25 µM in the assay with Leishmania infantum [4] turned out to be 40%; in [11], 4%. Further, the inhibition at 6.2 µM in the assay on Leishmania infantum [5] was determined as 0%; in the assay on Trypanosoma cruzi [8], 95%; in [13], 0%. The molecule also yielded an inhibition at 3.1 µM in assay [12] of 0%. Besides, in assay [14], at 12.5 µM the inhibition was 0%.
